Source: ChEMBL document CHEMBL2176957, “Discovery of a novel noniminosugar acid α glucosidase chaperone series” (J Med Chem, 2012)
In brackets after ≈: the same amount, converted by molar mass. Activity calls are given as the source filed them. The calls are words filed in the database; no cut-off is given here.

Legend:
[1] = biological target: T1, Lysosomal alpha-glucosidase (Homo sapiens, UniProt P10253); experiment: Inhibition of wild type recombinant GAA preincubated for 5 mins measured after 45 mins using blue-shifted dye by fluorescence assay
[2] = biological target: T1, Lysosomal alpha-glucosidase; experiment: Inhibition of wild type recombinant GAA preincubated for 5 mins measured after 45 mins using red-shifted dye by fluorescence assay
[3] = test system: Caco-2; experiment: Efflux ratio from basolateral to apical side to apical to basolateral side of human Caco2 cells; type: ADME, cell-based
[4] = test system: Caco-2; experiment: Permeability from basolateral to apical side of human Caco2 cells
[5] = biological target: T1, Lysosomal alpha-glucosidase; experiment: Ratio of Kd for wild type recombinant NT-495 labelled GAA to IC50 for wild type recombinant GAA (unknown origin
[6] = biological target: T1, Lysosomal alpha-glucosidase; experiment: Increase in GAA activity in human F2845 cells incubated for 5 days by fluorescence assay relative to vehicle-treated control; type: cell-based
Method in brief: (§1)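 Fibroblasts seeded at 5,000 cells/well and treated 5 days, with media and compound renewed on day 3. Assayed directly or after PBS wash and 18 h or 40 h in compound-free medium. Cells were incubated 2 h at 37 °C in pH 4.0 citrate/phosphate buffer with 3 mM 4-MUG and acarbose, then stopped at pH 10. Background subtracted, normalized to vehicle (100%); triplicate, mean ±SD.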

[7] = biological target: T1, Lysosomal alpha-glucosidase; experiment: Increase in translocation of GAA to lysosome in human F0833 cells at 1 uM after 5 days by confocal laser-scanning microscopic analysis; type: cell-based
Method in brief: (§2)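 Wild-type primary dermal fibroblasts or Pompe patient fibroblasts (F3248, F0833, F2845; low passage) treated with compound for 5 or 6 days. Fixed in 3% paraformaldehyde, permeabilized with 0.1% Triton X-100, blocked, stained with mouse anti-GAA (Alexa-488) and goat anti-cathepsin D (Alexa-555), DAPI counterstain. Confocal images taken at fixed laser settings; percentage of cells with lysosomal GAA co-localization scored.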

[8] = biological target: T1, Lysosomal alpha-glucosidase; experiment: Increase in translocation of GAA to lysosome in human F3248 cells at 1 uM after 5 days by confocal laser-scanning microscopic analysis; type: cell-based; method in brief: as §2
[9] = biological target: T1, Lysosomal alpha-glucosidase; experiment: Increase in translocation of GAA to lysosome in human F2845 cells at 1 uM after 5 days by confocal laser-scanning microscopic analysis; type: cell-based; method in brief: as §2
[10] = biological target: T1, Lysosomal alpha-glucosidase; experiment: Increase in translocation of GAA to lysosomes in human wild type skin fibroblasts at 5 uM after 6 days by confocal laser-scanning microscopic analysis; method in brief: as §2
[11] = Aqueous solubility in PBS buffer
[12] = biological target: T1, Lysosomal alpha-glucosidase; experiment: Binding affinity at wild type recombinant GAA assessed as rise in melting temperature of protein using SYPRO Orange dye by fluorescence assay
Method in brief: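 Thermal shift of recombinant wild-type GAA (1 μM) with SYPRO Orange (5×) in 50 mM citrate buffer pH 5.0 with 100 mM KCl, 10 mM NaCl, 1 mM MgCl2. Six-point compound series, 0.82–200 μM final, 2% DMSO, DMSO controls. Heated 20 to 95 °C at 4.8 °C/s; fluorescence ex 498/em 580 nm; Tm calculated from the melt curve.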

[13] = test system: Liver; experiment: Half life in mouse liver microsomes
[14] = Cytotoxicity in human F2845 cells at 5 uM after 6 days by confocal laser-scanning microscopic analysis; type: cell-based; conditions: f2845, 144 h
Method in brief: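 Primary wild-type dermal fibroblasts and patient-derived Pompe fibroblasts (passage 7) grown on chamber slides and exposed to compound for 5 or 6 days. Viability judged from the cultures examined by immunostaining and confocal microscopy.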

[15] = biological target: T1, Lysosomal alpha-glucosidase; experiment: Increase in GAA activity in human wild type skin fibroblasts incubated for 5 days followed by 18 to 40 hrs wash out by fluorescence assay relative to vehicle-treated control; method in brief: as §1
[16] = test system: Caco-2; experiment: Permeability from apical to basolateral side of human Caco2 cells
[17] = biological target: T1, Lysosomal alpha-glucosidase; experiment: Increase in translocation of GAA to lysosome in human F0833 cells at 5 uM after 5 days by confocal laser-scanning microscopic analysis; type: cell-based; method in brief: as §2
[18] = biological target: T1, Lysosomal alpha-glucosidase; experiment: Increase in translocation of GAA to lysosome in human F2845 cells at 5 uM after 5 days by confocal laser-scanning microscopic analysis; type: cell-based; method in brief: as §2
[19] = biological target: T1, Lysosomal alpha-glucosidase; experiment: Increase in GAA activity in human wild type skin fibroblasts incubated for 5 days by fluorescence assay relative to vehicle-treated control; method in brief: as §1
[20] = biological target: T1, Lysosomal alpha-glucosidase; experiment: Increase in GAA activity in human F2845 cells incubated for 5 days followed by 18 to 40 hrs wash out by fluorescence assay relative to vehicle-treated control; type: cell-based; method in brief: as §1
[21] = biological target: T1, Lysosomal alpha-glucosidase; experiment: Increase in translocation of GAA to lysosomes in human wild type fibroblasts at 15 uM after 6 days confocal laser-scanning microscopic analysis; method in brief: as §2
[22] = biological target: T1, Lysosomal alpha-glucosidase; experiment: Increase in translocation of GAA to lysosome in human F3248 cells at 5 uM after 5 days by confocal laser-scanning microscopic analysis; type: cell-based; method in brief: as §2
[23] = biological target: T1, Lysosomal alpha-glucosidase; experiment: Binding affinity at wild type recombinant GAA assessed as thermostabilization of protein at 50 uM incubated at 66 degC for 60 mins
Method in brief: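 GAA incubated at 66 °C for 60 min with compound at 50 μM, compared with room-temperature incubation. Residual enzymatic activity read out and expressed as the ratio of heated to room-temperature activity; DMSO controls run in duplicate.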

SMILES: CC(=O)c1ccc(N2CCN(S(=O)(=O)c3ccc4c(c3)C(=O)OC4)CC2)cc1
- IC50 [1]: Not Active
- IC50 [2]: Not Active

SMILES: O=C1Cc2cc(S(=O)(=O)N3CCNCC3)ccc2N1
- IC50 [1]: Not Active
- IC50 [2]: Not Active

SMILES: CC(=O)c1ccc(N2CCN(S(=O)(=O)c3ccc4c(c3)n(C)c(=O)n4C)CC2)cc1
- IC50 [1]: Not Active
- IC50 [2]: Not Active

SMILES: O=C1Cc2cc(S(=O)(=O)N3CCN(c4ccc(F)cc4)CC3)ccc2N1
- IC50 [1]: Not Active
- IC50 [2]: Not Active

SMILES: CC(=O)c1ccc(N2CCN(S(=O)(=O)c3ccc4c(c3)oc(=O)n4C)CC2)cc1
- IC50 [1]: Not Active
- IC50 [2]: Not Active

SMILES: CC(=O)N1CCN(S(=O)(=O)c2ccc3c(c2)CC(=O)N3)CC1
- IC50 ([1]; read-out: IC50): 11.9 µM
- IC50 ([2]; read-out: IC50): 14.9 µM

SMILES: CC(=O)c1ccc(N2CCN(S(=O)(=O)c3ccc4c(c3)C(Cl)(Cl)C(=O)N4)CC2)cc1
- IC50 ([1]; read-out: IC50): 32.6 µM
- IC50 ([2]; read-out: IC50): 41 µM

SMILES: O=C1Cc2cc(S(=O)(=O)N3CCN(c4ccc(C(F)(F)F)cc4)CC3)ccc2N1
- IC50 [1]: Not Active
- IC50 [2]: Not Active

SMILES: CC(=O)c1ccc(N2CCN(S(=O)(=O)c3cc4c(cc3Cl)NC(=O)C4)CC2)cc1
- IC50 ([1]; read-out: IC50): 1.63 µM
- Ratio [3]: 0.57
- Papp [4]: 30.9 ×10⁻⁶ cm/s
- Ratio [5]: 20
- Activity [6]: Active
- Activity [7]: inactive
- Activity [8]: inactive
- Activity [9]: inactive
- Activity [10]: 30%
- solubility [11]: 20.8 µM (≈ 9.03 µg/mL)
- Activity [12]: Active
- t1/2 [13]: > 1 h
- Activity [14]: Toxic
- Activity [15]: Active
- IC50 ([2]; read-out: IC50): 1.63 µM
- Papp [16]: 54.3 ×10⁻⁶ cm/s
- Activity [17]: Active
- Activity [18]: Active
- Activity [19]: Active
- Activity [20]: Active
- Activity [21]: 40%
- Activity [22]: Active
- Activity [23]: Active

SMILES: COc1ccc(N2CCN(S(=O)(=O)c3ccc4c(c3)CC(=O)N4)CC2)cc1
- IC50 ([1]; read-out: IC50): 23.7 µM
- IC50 ([2]; read-out: IC50): 18.8 µM

SMILES: CC(=O)c1ccc(N2CCN(S(=O)(=O)c3ccc4c(c3)OCC(=O)N4)CC2)cc1
- IC50 [1]: Not Active
- IC50 [2]: Not Active

SMILES: COC(=O)c1ccc(N2CCN(S(=O)(=O)c3ccc4c(c3)CC(=O)N4)CC2)cc1
- IC50 ([1]; read-out: IC50): 25.9 µM
- IC50 ([2]; read-out: IC50): 36.6 µM

SMILES: CC(=O)c1ccc(N2CCN(C(=O)c3ccc4c(c3)CCC(=O)N4)CC2)cc1
- IC50 [1]: Not Active
- IC50 [2]: Not Active

SMILES: CC(=O)c1ccc(N2CCN(C(=O)c3ccc4c(c3)CC(=O)N4)CC2)cc1
- IC50 [1]: Not Active
- IC50 [2]: Not Active

SMILES: CC(=O)c1ccc(N2CCN(S(=O)(=O)c3ccc4[nH]c(=O)oc4c3)CC2)cc1
- IC50 [1]: Not Active
- IC50 [2]: Not Active

SMILES: Cc1ccc(N2CCN(S(=O)(=O)c3ccc4c(c3)CC(=O)N4)CC2)cc1
- IC50 [1]: Not Active
- IC50 [2]: Not Active

SMILES: O=C1Cc2cc(S(=O)(=O)N3CCN(c4ccc(CO)cc4)CC3)ccc2N1
- IC50 ([1]; read-out: IC50): 13 µM
- IC50 ([2]; read-out: IC50): 13 µM

SMILES: CC(=O)N1CCN(c2ccc(NS(=O)(=O)c3ccc4c(c3)CC(=O)N4)cc2)CC1
- IC50 [1]: Not Active
- IC50 [2]: Not Active

SMILES: CC(=O)c1ccc(N2CCN(S(=O)(=O)c3ccc4[nH]c(=O)[nH]c4c3)CC2)cc1
- IC50 [1]: Not Active
- IC50 [2]: Not Active

SMILES: N#Cc1ccc(N2CCN(S(=O)(=O)c3ccc4c(c3)CC(=O)N4)CC2)cc1
- IC50 ([1]; read-out: IC50): 2.91 µM
- solubility [11]: 14.9 µM (≈ 5.7 µg/mL)
- t1/2 [13]: 0.95 h
- IC50 ([2]; read-out: IC50): 3.26 µM

SMILES: CC(=O)Nc1ccc(S(=O)(=O)N2CCN(c3ccc(C(C)=O)cc3)CC2)cc1
- IC50 [1]: Not Active
- IC50 [2]: Not Active

SMILES: O=Cc1ccc(N2CCN(S(=O)(=O)c3ccc4c(c3)CC(=O)N4)CC2)cc1
- IC50 ([1]; read-out: IC50): 3.66 µM
- IC50 ([2]; read-out: IC50): 4.11 µM

SMILES: O=C1Cc2cc(S(=O)(=O)N3CCN(c4ccc(Cl)cc4)CC3)ccc2N1
- IC50 ([1]; read-out: IC50): 94.3 µM
- IC50 ([2]; read-out: IC50): 94.3 µM

SMILES: O=C1Cc2cc(S(=O)(=O)N3CCN(c4cccc(C(F)(F)F)c4)CC3)ccc2N1
- IC50 ([1]; read-out: IC50): 14.9 µM
- IC50 ([2]; read-out: IC50): 14.9 µM

SMILES: CC(=O)c1ccc(N2CCN(S(=O)(=O)c3ccc4c(c3)CCCN4C(C)=O)CC2)cc1
- IC50 [1]: Not Active
- IC50 [2]: Not Active

SMILES: CC(=O)c1ccc(N2CCN(S(=O)(=O)c3ccc(N4CCCC4=O)cc3)CC2)cc1
- IC50 [1]: Not Active
- IC50 [2]: Not Active

SMILES: O=C1Cc2cc(S(=O)(=O)N3CCN(c4ccc([N+](=O)[O-])cc4)CC3)ccc2N1
- IC50 ([1]; read-out: IC50): 3.66 µM
- IC50 ([2]; read-out: IC50): 3.26 µM

SMILES: CC(=O)c1ccc(N2CCN(S(=O)(=O)c3ccc4c(c3)CCC(=O)N4)CC2)cc1
- IC50 [1]: Not Active
- IC50 [2]: Not Active

SMILES: O=C1Cc2cc(S(=O)(=O)N3CCN(c4ccc(O)cc4)CC3)ccc2N1
- IC50 ([1]; read-out: IC50): 1.88 µM
- Papp [4]: 19.5 ×10⁻⁶ cm/s
- solubility [11]: 37.3 µM (≈ 13.9 µg/mL)
- t1/2 [13]: > 1 h
- IC50 ([2]; read-out: IC50): 2.37 µM
- Papp [16]: 17.8 ×10⁻⁶ cm/s

SMILES: CC(=O)c1ccc(N2CCN(S(=O)(=O)c3ccc4c(c3)CC(C)N4C(C)=O)CC2)cc1 (stereo unspecified)
- IC50 [1]: Not Active
- IC50 [2]: Not Active

SMILES: O=C1Cc2cc(S(=O)(=O)N3CCN(c4ccc(Br)cc4)CC3)ccc2N1
- IC50 [1]: Not Active
- IC50 [2]: Not Active

SMILES: CC(=O)c1ccc(N2CCN(S(=O)(=O)c3ccc4c(c3)CCCC(=O)N4)CC2)cc1
- IC50 [1]: Not Active
- IC50 [2]: Not Active
